pIC50: −log10 of the molar value.
Assays:
Type in all cases: functional
[1] = system: L1210; test: Growth inhibition of cultured L1210 mouse leukemia cells was determined; settings: read-out: ID50 (the source's name)
Outline: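 L1210 mouse leukemia cells in suspension in Eagle's MEM with 15% whole (non-dialyzed, non-heat-inactivated) fetal calf serum, antibiotics and 0.05 mM 2-mercaptoethanol, 37 °C, 5% CO2. Drugs in pH 7.4 phosphate buffer or Me2SO, generally 10^-7 to 10^-3 M. Coulter cell counts at 48 h; ID50 relative to untreated controls from dose–response curves, triplicate.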

[2] = system: Mus musculus; test: Antitumor activity against L1210 leukemia in mice (Average weight per mouse on day 1.) at the dose of 160 mg/kg
Outline: (§1)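 Male B6D2F1J mice (5–9 per group) received 10^5 L1210 cells i.p. on day 0 and drug from day 1, given qd×5 or q4d(2,6). Vehicles were sterile water, 0.05 M potassium phosphate pH 7.4, or 0.4% Tween 80/0.5% CMC/0.9% benzyl alcohol/0.9% saline. Read-out is average body weight per mouse (g) on day 1.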

[3] = system: Mus musculus; test: Antitumor activity against L1210 leukemia in mice (Average weight per mouse on day 1.) at the dose of 320 mg/kg; outline: as §1
[4] = system: Mus musculus; test: Antitumor activity against L1210 leukemia in mice (Average weight per mouse on day 1.) at the dose of 640 mg/kg; outline: as §1
[5] = system: Mus musculus; test: Antitumor activity against L1210 leukemia in mice (Average weight per mouse on day 1.) at the dose of 80 mg/kg; outline: as §1
[6] = system: Mus musculus; test: Antitumor activity against L1210/ara-C leukemia in mice (Average weight per mouse on day 1.) at the dose of 160 mg/kg
Outline: (§2)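 Male B6D2F1J mice, groups of 5–9, inoculated ip with 10^5 L1210/ara-C cells on day 0. Dosing began day 1 on a qd×5 or q4d(2,6) schedule. Ara-C was given in sterile water, the n-butyl phosphate ester in 0.05 M pH 7.4 potassium phosphate buffer, and others as suspensions in 0.4% Tween 80/0.5% CMC/0.9% benzyl alcohol/0.9% saline. Mice were weighed on days 1 and 7; 7-day change given in g and %.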

[7] = system: Mus musculus; test: Antitumor activity against L1210/ara-C leukemia in mice (Average weight per mouse on day 1.) at the dose of 640 mg/kg; outline: as §2
[8] = system: Mus musculus; test: Antitumor activity against L1210/ara-C leukemia in mice (Average weight per mouse on day 1.) at the dose of 80 mg/kg; outline: as §2
[9] = system: Mus musculus; test: Antitumor activity against L1210 leukemia in mice (Percent increase in life span.) at the dose of 160 mg/kg
Outline: (§3)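 Male B6D2F1J mice, groups of 5–9, inoculated ip with 10^5 L1210 cells on day 0. Dosing starts day 1 on a qd×5 or q4d(2,6) schedule. Vehicles are sterile water, pH 7.4 0.05 M potassium phosphate buffer, or 0.4% Tween 80/0.5% CMC/0.9% benzyl alcohol/0.9% saline. %ILS = (T/C − 1)×100 from median survival. Weights taken days 1 and 7.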

[10] = system: Mus musculus; test: Antitumor activity against L1210 leukemia in mice (Percent increase in life span.) at the dose of 320 mg/kg; outline: as §3
[11] = system: Mus musculus; test: Antitumor activity against L1210 leukemia in mice (Percent increase in life span.) at the dose of 640 mg/kg; outline: as §3
[12] = system: Mus musculus; test: Antitumor activity against L1210 leukemia in mice (Percent increase in life span.) at the dose of 80 mg/kg; settings: L1210, dose 80 mg/kg; outline: as §3
[13] = system: Mus musculus; test: Antitumor activity against L1210/ara-C leukemia in mice (Percent increase in life span.) at the dose of 160 mg/kg
Outline: (§4)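 Same protocol as the L1210 assay, but with 10^5 kinase-deficient L1210/ara-C cells inoculated ip into male B6D2F1J mice (groups of 5–9) on day 0. Treatment begins day 1, qd×5 or q4d(2,6). %ILS = (T/C − 1)×100 using median survival times of treated and control groups. Body weight recorded days 1 and 7.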

[14] = system: Mus musculus; test: Antitumor activity against L1210 leukemia in mice (Average 7-day weight change (%)) at the dose of 160 mg/kg
Outline: (§5)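 Male B6D2F1J mice, groups of five to nine, inoculated ip with 10^5 L1210 cells on day 0. Drug treatment started day 1 on qd×5 or q4d(2,6) schedule. Vehicles: ara-C in sterile water; the n-butyl phosphate ester in 0.05 M pH 7.4 potassium phosphate buffer; others as suspensions in 0.4% Tween 80/0.5% low-density CMC/0.9% benzyl alcohol/0.9% saline. Mice weighed days 1 and 7; 7-day weight change given as g/mouse and %.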

[15] = system: Mus musculus; test: Antitumor activity against L1210 leukemia in mice (Average 7-day weight change (%)) at the dose of 320 mg/kg; outline: as §5
[16] = system: Mus musculus; test: Antitumor activity against L1210/ara-C leukemia in mice (Percent increase in life span.) at the dose of 320 mg/kg; outline: as §4
[17] = system: Mus musculus; test: Antitumor activity against L1210/ara-C leukemia in mice (Percent increase in life span.) at the dose of 640 mg/kg; outline: as §4
[18] = system: Mus musculus; test: Antitumor activity against L1210/ara-C leukemia in mice (Percent increase in life span.) at the dose of 80 mg/kg; outline: as §4
[19] = system: Mus musculus; test: Antitumor activity against L1210 leukemia in mice (Average 7-day weight change) at the dose of 160 mg/kg; outline: as §5
[20] = system: Mus musculus; test: Antitumor activity against L1210 leukemia in mice (Average 7-day weight change) at the dose of 320 mg/kg; outline: as §5
[21] = system: Mus musculus; test: Antitumor activity against L1210 leukemia in mice (Average 7-day weight change (%)) at the dose of 640 mg/kg; outline: as §5
[22] = system: Mus musculus; test: Antitumor activity against L1210 leukemia in mice (Average 7-day weight change (%)) at the dose of 80 mg/kg; outline: as §5
[23] = system: Mus musculus; test: Antitumor activity against L1210/ara-C leukemia in mice (Average 7-day weight change) at the dose of 160 mg/kg
Outline: (§6)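 Male B6D2F1J mice (5–9 per group) were given 10^5 L1210/ara-C cells i.p. on day 0, with treatment from day 1 on qd×5 or q4d(2,6). Vehicles were sterile water, pH 7.4 0.05 M phosphate buffer, or a Tween 80/CMC/benzyl alcohol saline suspension. Weights were taken on days 1 and 7; change is expressed in g/mouse and as a percentage.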

[24] = system: Mus musculus; test: Antitumor activity against L1210/ara-C leukemia in mice (Average 7-day weight change) at the dose of 320 mg/kg; outline: as §6
[25] = system: Mus musculus; test: Antitumor activity against L1210/ara-C leukemia in mice (Average 7-day weight change) at the dose of 640 mg/kg; outline: as §2
[26] = system: Mus musculus; test: Antitumor activity against L1210/ara-C leukemia in mice (Average 7-day weight change) at the dose of 80 mg/kg; outline: as §2
[27] = system: Mus musculus; test: Antitumor activity against L1210 leukemia in mice (Average 7-day weight change) at the dose of 640 mg/kg
Outline: (§7)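 Male B6D2F1J mice in groups of five to nine were inoculated i.p. with 10^5 L1210 cells on day 0. Dosing began on day 1 on a qd×5 or q4d(2,6) schedule. The vehicle was sterile water, pH 7.4 0.05 M potassium phosphate buffer, or a saline suspension with 0.4% Tween 80, 0.5% CMC and 0.9% benzyl alcohol. Mice were weighed on days 1 and 7; read-out is average weight change per mouse.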

[28] = system: Mus musculus; test: Antitumor activity against L1210 leukemia in mice (Average 7-day weight change) at the dose of 80 mg/kg; outline: as §7
[29] = system: Mus musculus; test: Antitumor activity against L1210/ara-C leukemia in mice (Average 7-day weight change (%)) at the dose of 160 mg/kg; outline: as §6
[30] = system: Mus musculus; test: Antitumor activity against L1210/ara-C leukemia in mice (Average 7-day weight change (%)) at the dose of 320 mg/kg; outline: as §6
[31] = system: Mus musculus; test: Antitumor activity against L1210/ara-C leukemia in mice (Average 7-day weight change (%)) at the dose of 640 mg/kg; outline: as §6
[32] = system: Mus musculus; test: Antitumor activity against L1210/ara-C leukemia in mice (Average 7-day weight change (%)) at the dose of 80 mg/kg; outline: as §6
[33] = system: B16; test: Growth inhibition of B16 mouse melanoma cells in culture was determined; settings: read-out: ID50 (the source's name)
Outline: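 B16 mouse melanoma monolayers in McCoy's 5A with 10% whole fetal calf serum, streptomycin and penicillin, 37 °C, 5% CO2. Drugs were dissolved in 0.05 M pH 7.4 potassium phosphate buffer or Me2SO and dosed at regularly spaced concentrations, generally 10^-7 to 10^-3 M. Cells were counted after 48 h; ID50 versus untreated controls was read from dose–response curves, triplicate.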

Question: How did the pIC50 [1] turn out when CCCCOP(=O)(O)OC[C@H]1O[C@@H](n2ccc(N)nc2=O)[C@@H](O)[C@@H]1O was run?
Answer: 5.12

Question: And the Average weight [2]?
Answer: 23.6 g mouse-1

Question: What about the Average weight [3] of the same molecule?
Answer: 22.4 g mouse-1

Question: And the Average weight [4]?
Answer: 22.8 g mouse-1

Question: What about the Average weight [5] of the same molecule?
Answer: 22 g mouse-1

Question: What about the Average weight [6] of the same molecule?
Answer: 22.2 g mouse-1

Question: What about the Average weight [7] of the same molecule?
Answer: 22.6 g mouse-1

Question: What about the Average weight [8] of the same molecule?
Answer: 23.4 g mouse-1

Question: And the ILS at 160 mg/kg [9]?
Answer: 50%

Question: And the ILS at 320 mg/kg [10]?
Answer: 87%

Question: And the ILS at 640 mg/kg [11]?
Answer: 87%

Question: And the ILS at 80 mg/kg [12]?
Answer: 37%

Question: What about the ILS at 160 mg/kg [13] of the same molecule?
Answer: 0%

Question: And the Weight change [14]?
Answer: 4%

Question: What about the Weight change [15] of the same molecule?
Answer: 3%

Question: And the ILS at 320 mg/kg [16]?
Answer: 0%

Question: What about the ILS at 640 mg/kg [17] of the same molecule?
Answer: -13%

Question: What about the ILS at 80 mg/kg [18] of the same molecule?
Answer: 0%

Question: And the Weight change [19]?
Answer: 1 g mouse-1

Question: And the Weight change [20]?
Answer: 0.6 g mouse-1

Question: And the Weight change [21]?
Answer: 1%

Question: What about the Weight change [22] of the same molecule?
Answer: 10%

Question: What about the Weight change [23] of the same molecule?
Answer: 3.6 g mouse-1

Question: And the Weight change [24]?
Answer: 1 g mouse-1

Question: And the Weight change [25]?
Answer: 0.2 g mouse-1

Question: And the Weight change [26]?
Answer: 3 g mouse-1

Question: What about the Weight change [27] of the same molecule?
Answer: 0.2 g mouse-1

Question: And the Weight change [28]?
Answer: 2.6 g mouse-1

Question: And the Weight change [29]?
Answer: 16%

Question: What about the Weight change [30] of the same molecule?
Answer: 5%

Question: What about the Weight change [31] of the same molecule?
Answer: 0%

Question: And the Weight change [32]?
Answer: 13%

Question: What about the pIC50 [33] of the same molecule?
Answer: 3.89

— ChEMBL document CHEMBL1122008, “Lipophilic 5'-(alkyl phosphate) esters of 1-beta-D-arabinofuranosylcytosine and its N4-acyl and 2,2'-anhydro-3'-O-acyl derivatives as potential prodrugs” (1982)
